Screens from PubChem BioAssay.
Shown are actives, neighbours in structure and some others; about 3.5% of the full set was active somewhere.
MrgX1 antagonist: human MrgX1 receptor antagonism, primary screen. Q96LB2. MRGX1-HEK293 calcium flux, Fluo-4, BAM8-22 antagonism; hits give low values. B-score at 10 µM. hit rate 1.3% among 310,000;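 active = calcium-response B-score plate-corrected more than 3 library SD below zero, starting fluorescence within 5 deviations, no agonist response on first addition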;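 also: peak minus trough fluorescence over baseline after final BAM8-22 challenge near maximal dose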
Target sequence (Q96LB2 whole entry, looked up): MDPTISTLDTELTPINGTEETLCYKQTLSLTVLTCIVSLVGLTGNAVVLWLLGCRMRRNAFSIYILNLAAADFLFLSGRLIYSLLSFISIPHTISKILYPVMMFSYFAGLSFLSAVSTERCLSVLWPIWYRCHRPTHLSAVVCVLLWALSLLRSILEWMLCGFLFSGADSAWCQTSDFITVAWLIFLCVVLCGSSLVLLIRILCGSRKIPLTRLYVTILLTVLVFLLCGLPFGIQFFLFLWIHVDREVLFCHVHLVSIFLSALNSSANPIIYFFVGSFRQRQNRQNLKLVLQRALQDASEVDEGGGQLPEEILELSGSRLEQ
RGS4 block: human RGS4 inhibition; HEK293 M3R/RGS4 inducible, Fluo-4 calcium flux; hits give high values; triggered by carbachol at its EC20; hit rate 0.45% among 310,000; B-score at 10 µM; P49798;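 active = B-score, a plate-corrected calcium signal, over three deviations above library mean, with baseline fluorescence within five deviations of library mean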;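 also: RGS4 expression induced by doxycycline in cells with stable M3 receptor; B-score is computed from the integrated fluorescence ratio over baseline after carbachol; higher B-score means a larger calcium signal and so more RGS4 inhibition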
Target sequence (P49798 whole entry, looked up): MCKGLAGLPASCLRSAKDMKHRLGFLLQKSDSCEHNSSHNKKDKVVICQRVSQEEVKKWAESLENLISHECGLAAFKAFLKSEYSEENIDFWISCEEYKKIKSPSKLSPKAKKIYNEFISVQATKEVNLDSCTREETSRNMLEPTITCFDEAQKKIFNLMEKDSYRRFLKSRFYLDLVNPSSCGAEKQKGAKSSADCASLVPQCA
RGS4 pot: RGS4 potentiation or activation; HEK293 M3R/inducible RGS4, carbachol calcium flux Fluo4; hits give low values; B-score at 10 µM; hit rate 0.92% among 310,000; AID 463111;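 active = B-score of the integrated calcium signal more than 4 SD below the library mean, with starting fluorescence not abnormally high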;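 also: negative B-score means reduced calcium response which marks RGS4 activation or potentiation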
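System: HEK293 FlpIn-TREx cells, stable M3R, doxycycline-inducible RGS4. Timing: overnight RGS4 induction, 30 min dye load 37 °C, 20 min compound RT. Also added: carbachol, ECmax concentration. Measured by: Fluo4 fluorescence kinetic imaging of calcium. Evaluation: integrated calcium ratio converted to B score.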
MrgX1 PAM: human MrgX1 positive allosteric modulation, primary screen. Q96LB2. hit rate 0.63% among 310,000. B-score at 10 µM. MrgX1-HEK293, Fluo-4 calcium flux, FDSS; hits give high values. AID 588675;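 active = plate-corrected calcium response at least 3 library SD above typical, normal starting fluorescence, not activating the receptor alone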;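 also: compound read alongside a low EC10 to EC30 dose of BAM8-22 agonist; peak minus trough fluorescence over baseline measured at the second addition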
MrgX1 agonist: agonists of human MrgX1 receptor. Q96LB2. MrgX1-HEK293 cells, Fluo-4 calcium fluorescence, agonist mode; hits give high values. B-score at 10 µM. hit rate 0.44% among 310,000. AID 588627;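 active = calcium response B-score plate-corrected fluorescence ratio at least 3 library SD, with starting fluorescence B-score inside 5 SD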
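Material: MrgX1-expressing HEK293 cells; input: 15,000 cells per well; doses: test compound given as first of three sequential additions; schedule: overnight plating before 1 h dye loading; technique: Fluo-4 NW calcium-flux fluorescence, kinetic read; evaluation: baseline-normalised fluorescence change ratio, B-scored; control set: plate-wise positive and negative controls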
RGS4 inh valid: validation of RGS4 inhibitors; shares compounds with RGS4 block; HEK293 M3R/RGS4, carbachol calcium Fluo-4 fluorescence; carbachol added at its EC20; 0 = buffer wells, 100 = carbachol control; calcium response, % at 10 µM; hit rate 65% among 1,700; AID 492999;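 active = duplicate-averaged calcium response above the buffer-only control mean plus 5 SD of those controls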;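 also: integrated fluorescence ratio F max minus min over baseline F0; higher response in RGS4-induced cells means RGS4 inhibition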
M3R Ca ctr: counter-screen for RGS4 inhibitors: effect in non-induced cells; shares compounds with RGS4 block; HEK293 M3R non-induced, carbachol calcium Fluo-4; submaximal (EC20) carbachol stimulus; buffer wells 0%, carbachol control wells 100%; activity (percent), % at 10 µM; hit rate 20% among 1,900; AID 493000; call rule not given here;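 also: RGS4 induction absent so cells express M3R without RGS4; higher means more calcium signal and flags a non-specific hit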
RGS4 inh ctr2: signal in non-induced cells without carbachol, RGS4 inhibitor counter-screen; shares compounds with RGS4 block; HEK293 M3R/RGS4 non-induced, Fluo-4 calcium, no carbachol; normalised: buffer wells 0%, carbachol wells 100%; calcium response (agonist-mode artifact), % at 10 µM; hit rate 22% among 1,900;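 active = duplicate-averaged calcium rise in uninduced cells above buffer wells' mean plus 5 SD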
Numbers without * were called inactive; i = inactive; . = no result shown.

SMILES | MrgX1 antagonist | RGS4 block | RGS4 pot | MrgX1 PAM | MrgX1 agonist | RGS4 inh valid | M3R Ca ctr | RGS4 inh ctr2
O=C(Nc1ccccc1Cl)C(=O)c1cn(CC(=O)N2CCOCC2)c2ccccc12 | i | i | i | i | i | . | . | .
CC1=CC(=Nc2c(C)n(C)n(-c3ccccc3)c2=O)C=C(C)C1=O | i | i | i | i | i | . | . | .
Cc1[nH]n(-c2ncc(-c3ccccc3)s2)c(=O)c1C(c1ccc(Br)cc1)C(C#N)C#N (stereo unspecified) | -6.8* | 16* | i | i | i | 50%* | i | 51%*
Cc1sc(NC(=O)c2cc(-c3ccccc3)nc3ccccc23)c(C(N)=O)c1C | i | i | i | i | i | . | i | i
Cc1ccc2nc(Cl)c(/C=C/C(=O)c3ccco3)cc2c1 | i | i | i | i | i | i | 50%* | i
Nc1ncc(-c2ccccc2)c(-c2ccc(O)cc2O)n1 | i | i | i | i | i | . | . | .
NC[C@@H]1O[C@H](C23CC4CC(CC(C4)C2)C3)Cc2c1ccc(O)c2O | i | 10* | i | i | i | 10%* | i | i
Cc1ccc(Nc2nc(N)c3ccccc3n2)cc1Cl | i | 7.3* | i | i | i | 9.5%* | i | i
CC(C)[C@H](N)c1cn([C@@H](CC(N)=O)C(=O)N2CCNCC2)nn1 | i | . | . | i | i | . | . | .
Cc1ccc(CNC(=O)c2cn(C3CCCCC3)c(=O)c3c2c2ccccc2n3C)o1 | i | 6.1* | i | i | i | 13%* | i | i
Cc1nc(-c2nc(-c3c(C(=O)NNC(=O)c4ccc(Cl)cc4)noc3C)cs2)cs1 | i | i | i | i | i | . | . | .
COc1ccccc1CC(NC(C)=O)C(=O)NC1CCN(S(=O)(=O)c2ccccc2)CC1 (stereo unspecified) | . | 5.7* | i | . | . | i | i | i
NC1=C(c2ccccc2)C(=O)NC1=O | i | i | i | i | i | . | . | .
O=C(/C=C/c1cccc([N+](=O)[O-])c1)c1cccs1 | i | 4.8* | i | i | 35* | i | i | i
Cc1ccc(CN(Cc2cc3cc4c(cc3[nH]c2=O)OCCO4)Cc2nnnn2Cc2ccco2)cc1 | i | 12* | i | i | i | i | i | 16%*
CCOc1cccc(-c2c(C(=O)N/N=C(\C)c3cccs3)nnn2-c2nonc2N)c1 | i | i | i | i | i | . | . | .
CNC(=S)N1CCN(C(=O)C2CCCO2)CC1 (stereo unspecified) | i | 4.7* | i | i | i | i | i | i
CC1CCCCN1C(=O)COC(=O)C1CCN(S(=O)(=O)c2ccc3c(c2)OCCO3)CC1 (stereo unspecified) | i | i | i | i | i | . | . | .
Cc1cc(=O)nc2c3ccccc3n(CC(=O)NCCCN3CCCCC3C)n12 (stereo unspecified) | i | i | i | i | i | . | . | .
Cn1c(SCC(=O)NNC(=O)Nc2ccc(Cl)cc2)nnc1-c1ccccc1 | i | i | i | i | i | . | . | .
Cc1ccc(Cl)cc1NS(=O)(=O)N1CCOCC1 | i | i | i | i | i | . | . | .
O=C(OC1CCOC1=O)c1ccc(NS(=O)(=O)c2cccs2)cc1 (stereo unspecified) | i | i | i | i | i | . | . | .
CC(=N\Nc1ccc(Cl)cc1)/C(=N/O)C(=O)Nc1ccccc1 | i | 5.7* | i | i | i | 14%* | i | i
COc1ccc(/C=C/C(=O)c2ccc3c(c2)OCCO3)cc1[N+](=O)[O-] | i | 8.1* | i | i | i | 6.0%* | i | i
Oc1ccc(Nc2nc(-c3ccc(O)cc3)cs2)cc1 | i | i | i | i | i | i | i | i
SMILES | MrgX1 antagonist | RGS4 block | RGS4 pot | MrgX1 PAM | MrgX1 agonist | RGS4 inh valid | M3R Ca ctr | RGS4 inh ctr2
COc1nc(N/N=C/c2ccc(C)cc2)nc(N2CCCCC2)n1 | i | i | i | i | i | . | . | .
COc1ccc(C2=Nn3c(nnc3-c3cc(C)[nH]n3)SC2)cc1 | i | i | i | i | i | . | . | .
Cc1csc(NC(=O)CCCC(=O)O)c1-c1nc2ccccc2s1 | i | 6.2* | i | i | i | 32%* | 48%* | i
CC(C)Oc1ccc(C(=O)/C=C2/C(=O)Nc3ccccc32)cc1 | i | 5.1* | i | i | i | 10%* | 72%* | i
COCCCNC(=O)c1cn(Cc2c(F)cccc2Cl)nn1 | i | 5.1* | i | i | i | i | i | i
CCCC(=O)Nc1cccc(NC(=O)c2ccc3c(c2)OCO3)c1 | i | i | i | i | i | i | i | i
COCCNC(=O)C1CC2Cn3c(nc4ccccc43)C2N1C (stereo unspecified) | i | i | i | i | i | . | . | .
Cn1c2ccccc2c2c(C(=O)NCc3ccco3)cn(C3CCCCC3)c(=O)c21 | i | i | i | i | i | i | i | i
COc1cc([N+](=O)[O-])cc(/C=N/NC(=O)C(O)(c2ccccc2)c2ccccc2)c1O | i | i | i | i | i | . | . | .
Cc1ccc(-c2csc(Nc3ccccn3)n2)cc1 | i | 9.1* | i | i | i | i | i | i
COc1ccccc1NC(=O)CC1S/C(=N/N=C2\CCCc3ccccc32)NC1=O (stereo unspecified) | i | 6.1* | i | i | i | 60%* | 62%* | i
O=[N+]([O-])c1ccc(S(=O)(=O)Nc2nnc(C3CCCCC3)s2)cc1 | i | i | i | i | i | . | . | .
CC(C)c1ccc(CN(C(=O)/C=C/c2ccco2)C2CCS(=O)(=O)C2)cc1 (stereo unspecified) | i | i | i | i | i | . | . | .
C=CCNC(=O)C1CCN(c2ccc(S(=O)(=O)N3CCOCC3)cc2[N+](=O)[O-])CC1 | i | i | i | i | i | . | . | .
COc1ccccc1-c1nnc2n1N=C(c1ccc(O)c(O)c1)CS2 | i | i | i | i | i | . | i | i
CC(C)C[C@H](NC(=O)c1nc[nH]c1C(=O)N(C)Cc1ccccc1)C(=O)OCc1ccccc1 | i | i | i | i | i | . | . | .
COc1ccc(S(=O)(=O)Nc2ccc(S(=O)(=O)Nc3ccc(F)cc3)cc2)cc1C | i | 5* | i | i | i | 22%* | i | i
